Experimental data published in ChEMBL document CHEMBL4033754, “Antiobesity Effect of a Short-Length Peptide YY Analogue after Continuous Administration in Mice” (ACS Med Chem Lett, 2017).
Calls of active or inactive are those of the source. No cut-off for these calls is given here. Where a SMILES comes first, the peptide text is derived from it. [ ]: non-standard residue; d: D form. The star is where a group is joined. ξ: configuration not given here. ξCha = NC(CC1CCCCC1)C(=O)O; Aib = CC(C)(N)C(=O)O; Bz = O=C(c1ccccc1)*; Sar = CNCC(=O)O

How the values were obtained:
Mus musculus [1] = assay: Antiobesity activity in diet-induced obese C57BL/6J mouse assessed as inhibition of food intake at 1 mg/kg administered via subcutaneous osmotic pumps for 7 days measured on day 4 of dosing; format: functional, organism-based
In short: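 DIO mice given peptides continuously by subcutaneous osmotic pump for 7 days (n = 6), with body weight and cumulative food intake tracked daily. Statistics versus vehicle by Student's t test or Aspin-Welch test.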

Mus musculus [2] = assay: Antiobesity activity in diet-induced obese C57BL/6J mouse model assessed as reduction in body weight at 1 mg/kg administered via subcutaneous osmotic pumps for 6 to 7 days relative to control; format: functional; design: scale not given: the % may be the effect or the level left
In short: (§1)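 Male C57BL/6J DIO mice received peptides at 1 mg/(kg·day) by continuous subcutaneous osmotic pump for 6–7 days (n = 6 per group). Body weight reduction expressed as a percentage versus vehicle.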

Mus musculus [3] = assay: Antiobesity activity in lean C57BL/6J mouse assessed as inhibition of food intake at 1 mg/kg administered via subcutaneous osmotic pumps for 3 continuous days relative to control; settings: sc
Mus musculus [4] = assay: Antiobesity activity in diet-induced obese C57BL/6J mouse assessed as reduction in body weight at 1 mg/kg administered via subcutaneous osmotic pumps for 7 days relative to control; format: functional; design: scale not given: the % may be the effect or the level left; in short: as §1
Mus musculus [5] = assay: Antiobesity activity in lean C57BL/6J mouse assessed as inhibition of food intake at 0.3 mg/kg administered via subcutaneous osmotic pumps for 3 continuous days relative to control; settings: sc
Mus musculus [6] = assay: Anorectic activity in lean mouse assessed as inhibition of food intake at 300 nmol/kg through bolus subcutaneous administration relative to control; format: functional; settings: sc
[7] = biological target: T1, Neuropeptide Y receptor type 2 (Homo sapiens, UniProt P49146); assay: Displacement of [125I]-PYY from human Y2R expressed in CHO cell membranes after 60 mins by liquid scintillation method
T1 sequence (P49146 whole entry): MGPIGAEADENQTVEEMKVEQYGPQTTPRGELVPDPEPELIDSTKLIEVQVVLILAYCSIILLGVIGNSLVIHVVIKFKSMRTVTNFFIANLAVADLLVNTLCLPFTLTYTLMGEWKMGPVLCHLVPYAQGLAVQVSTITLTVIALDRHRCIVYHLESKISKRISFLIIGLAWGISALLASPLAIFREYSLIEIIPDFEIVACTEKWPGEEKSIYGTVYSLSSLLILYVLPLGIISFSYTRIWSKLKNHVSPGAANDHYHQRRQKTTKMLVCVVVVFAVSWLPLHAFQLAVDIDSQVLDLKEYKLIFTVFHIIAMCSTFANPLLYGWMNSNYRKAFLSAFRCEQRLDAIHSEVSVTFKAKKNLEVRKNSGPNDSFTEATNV

[8] = biological target: T1, Neuropeptide Y receptor type 2; assay: Agonist activity at human Y2R expressed in CHO cell membranes assessed as [35S]GTPgammaS binding after 120 mins by liquid scintillation method; format: functional
[9] = Mean residence time in C57BL/6J mouse at 1 mg/kg through subcutaneous administration after 24 hrs by LC-MS/MS analysis; format: ADME, organism-based; settings: in vivo, sc
In short: (§2)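 Single 1 mg/kg dose, intravenous or subcutaneous, to C57BL/6J mice. Blood sampled at 5, 10, 15, 30 min and 1, 3, 6, 8, 24 h post-dose. Plasma peptide quantified by LC/MS/MS. Parameters derived from the mean (n = 3) plasma concentration–time profile.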

[10] = Cmax in C57BL/6J mouse at 1 mg/kg through subcutaneous administration after 24 hrs by LC-MS/MS analysis; format: ADME, organism-based; design: dose 1 mg/kg, route subcutaneous; settings: in vivo, sc; in short: as §2
[11] = Plasma concentration in C57BL/6J mouse at 1 mg/kg, iv after 5 mins by LC-MS/MS analysis; format: ADME, organism-based; in short: as §2
[12] = Tmax in C57BL/6J mouse at 1 mg/kg through subcutaneous administration after 24 hrs by LC-MS/MS analysis; format: ADME, organism-based; settings: in vivo, sc; in short: as §2
Mus musculus [13] = assay: AUC (0 to 24 hrs) in C57BL/6J mouse at 1 mg/kg, iv by LC-MS/MS analysis; format: ADME, organism-based; design: dose 1 mg/kg, time < 24 hr, route intravenous; settings: in vivo; in short: as §2
[14] = Volume of distribution at steady state in C57BL/6J mouse at 1 mg/kg, iv after 24 hrs by LC-MS/MS analysis; format: ADME, organism-based; settings: in vivo, read-out: Vdss; in short: as §2
[15] = AUC (0 to 24 hrs) in C57BL/6J mouse at 1 mg/kg through subcutaneous administration after 24 hrs by LC-MS/MS analysis; format: ADME, organism-based; design: time < 24 hr, dose 1 mg/kg, route subcutaneous; settings: in vivo, sc; in short: as §2
Mus musculus [16] = assay: Total clearance in C57BL/6J mouse at 1 mg/kg, iv after 24 hrs by LC-MS/MS analysis; format: ADME, organism-based; settings: in vivo; in short: as §2
Mus musculus [17] = assay: Mean absorption time in C57BL/6J mouse at 1 mg/kg through subcutaneous administration after 24 hrs by LC-MS/MS analysis; format: ADME, organism-based; settings: in vivo, sc; in short: as §2
[18] = Mean residence time in C57BL/6J mouse at 1 mg/kg, iv after 24 hrs by LC-MS/MS analysis; format: ADME, organism-based; settings: in vivo; in short: as §2
[19] = Bioavailability in C57BL/6J mouse at 1 mg/kg through subcutaneous administration after 24 hrs by LC-MS/MS analysis; format: ADME, organism-based; settings: in vivo, sc; in short: as §2
Mus musculus [20] = assay: Anorectic activity in lean mouse assessed as inhibition of food intake at 1000 nmol/kg through bolus subcutaneous administration relative to control; format: functional; settings: sc

| IC50 [7] [nM] | EC50 [8] [nM] | Compound | Activity (Mus musculus [2]) [%] | inhibition in vivo at 1 mg/kg (Mus musculus [3]) [%] | MRT [9] [min] | Cmax [10] [nM] | concentration at 5 min [11] [nM] | Tmax [12] [min] | AUC (Mus musculus [13]) [µM·h] | Vd [14] [L/kg] | AUC(0-t) at 24 h [15] [µM·h] | CL (Mus musculus [16]) [mL/min/kg] | MAT (Mus musculus [17]) [h] | MRT [18] [min] | other results |
| --- | --- | --- | --- | --- | --- | --- | --- | --- | --- | --- | --- | --- | --- | --- | --- |
|  |  | CC(=O)N[C@@H](CO)C(=O)N1C[C@@H](O)C[C@@H]1C(=O)N[C@@H](CCCNC(=N)N)C(=O)N[C@@H](Cc1cnc[nH]1)C(=O)NC(CC1CCCCC1)C(=O)NC(CC1CCCCC1)C(=O)N[C@@H](CC(N)=O)C(=O)N[C@@H](CC(C)C)C(=O)NC(C)(C)C(=O)N[C@H](C(=O)N[C@@H](CCCNC(=N)N)C(=O)N[C@@H](CCC(N)=O)C(=O)N[C@@H](CCCNC(=N)N)C(=O)NC(CC1CCCCC1)C(N)=O)[C@@H](C)O (some centres not stated) |  |  |  |  |  |  |  |  |  |  |  |  | inhibition (Mus musculus [1]): Active |
|  |  | CC(=O)N[C@@H](CO)C(=O)N1C[C@@H](O)C[C@@H]1C(=O)N[C@@H](CCCNC(=N)N)C(=O)N[C@@H](Cc1cnc[nH]1)C(=O)N[C@@H](CC1CCCCC1)C(=O)N[C@@H](CC1CCCCC1)C(=O)N[C@@H](CC(N)=O)C(=O)N[C@@H](CC(C)C)C(=O)NC(C)(C)C(=O)N[C@H](C(=O)N[C@@H](CCCNC(=N)N)C(=O)N[C@@H](CCC(N)=O)C(=O)N[C@@H](CCCNC(=N)N)C(=O)N[C@@H](CC1CCCCC1)C(N)=O)[C@@H](C)O [listing 1 of 2 here] | -10.2 | 79 |  |  |  |  |  |  |  |  |  |  | Activity (Mus musculus [4]): 7.4%; inhibition in vivo at 0.3 mg/kg (Mus musculus [5]): 47%; inhibition in vivo at 0.3 µmol/kg (Mus musculus [6]): 23% |
| 2 | 0.55 | CC(=O)N[C@@H](CO)C(=O)NC(C)(C)C(=O)N[C@@H](CCCNC(=N)N)C(=O)N[C@@H](Cc1cnc[nH]1)C(=O)NC(CC1CCCCC1)C(=O)NC(CC1CCCCC1)C(=O)N[C@@H](CC(N)=O)C(=O)N[C@@H](CC(C)C)C(=O)NC(C)(C)C(=O)N[C@H](C(=O)N[C@@H](CCCNC(=N)N)C(=O)N[C@@H](CCC(N)=O)C(=O)N[C@@H](CCCNC(=N)N)C(=O)NC(CC1CCCCC1)C(N)=O)[C@@H](C)O (some centres not stated) (Ac-S[Aib]RH[ξCha][ξCha]NL[Aib]TRQR[ξCha]-NH2) |  | 51 |  |  |  |  |  |  |  |  |  |  |  |
|  |  | CC(=O)N[C@@H](CO)C(=O)N1C[C@@H](O)C[C@@H]1C(=O)N[C@@H](CCCNC(=N)N)C(=O)N[C@@H](Cc1cnc[nH]1)C(=O)N[C@@H](CC1CCCCC1)C(=O)N[C@@H](CC1CCCCC1)C(=O)N[C@@H](CC(N)=O)C(=O)N[C@@H](CC(C)C)C(=O)NC(C)(C)C(=O)N[C@H](C(=O)N[C@@H](CCCNC(=N)N)C(=O)N[C@@H](CCC(N)=O)C(=O)N[C@@H](CCCNC(=N)N)C(=O)N[C@@H](CC1CCCCC1)C(N)=O)[C@@H](C)O [listing 2 of 2 here] |  |  | 19.2 | 98.1 | 935 | 10.2 | 0.18 | 0.533 | 0.0336 | 49.47 | 0.14 | 10.8 |  |
| 2.8 | 1 | CC(=O)N[C@@H](CO)C(=O)N(C)CC(=O)N[C@@H](CCCNC(=N)N)C(=O)N[C@@H](Cc1cnc[nH]1)C(=O)NC(CC1CCCCC1)C(=O)NC(CC1CCCCC1)C(=O)N[C@@H](CC(N)=O)C(=O)N[C@@H](CC(C)C)C(=O)NC(C)(C)C(=O)N[C@H](C(=O)N[C@@H](CCCNC(=N)N)C(=O)N[C@@H](CCC(N)=O)C(=O)N[C@@H](CCCNC(=N)N)C(=O)NC(CC1CCCCC1)C(N)=O)[C@@H](C)O (some centres not stated) (Ac-S[Sar]RH[ξCha][ξCha]NL[Aib]TRQR[ξCha]-NH2) |  | 13 |  |  |  |  |  |  |  |  |  |  |  |

| Compound | IC50 [7] [nM] | EC50 [8] [nM] | Activity (Mus musculus [2]) [%] | inhibition in vivo at 1 mg/kg (Mus musculus [3]) [%] | MRT [9] [min] | Cmax [10] [nM] | concentration at 5 min [11] [nM] | Tmax [12] [min] | AUC (Mus musculus [13]) [µM·h] | Vd [14] [L/kg] | AUC(0-t) at 24 h [15] [µM·h] | CL (Mus musculus [16]) [mL/min/kg] | MAT (Mus musculus [17]) [h] | MRT [18] [min] | other results |
| --- | --- | --- | --- | --- | --- | --- | --- | --- | --- | --- | --- | --- | --- | --- | --- |
| CC(C)C[C@H](NC(=O)[C@H](CC(N)=O)NC(=O)C(CC1CCCCC1)NC(=O)C(CC1CCCCC1)NC(=O)[C@H](Cc1cnc[nH]1)NC(=O)[C@H](CCCNC(=N)N)NC(=O)c1ccccc1)C(=O)NC(C)(C)C(=O)N[C@H](C(=O)N[C@@H](CCCNC(=N)N)C(=O)N[C@@H](CCC(N)=O)C(=O)N[C@@H](CCCNC(=N)N)C(=O)NC(CC1CCCCC1)C(N)=O)[C@@H](C)O (some centres not stated) (Bz-RH[ξCha][ξCha]NL[Aib]TRQR[ξCha]-NH2) | 7.4 | 2 | 0.4 |  | 190 | 75.6 | 7550 | 15 | 3.56 | 0.073 | 0.209 | 2.7 | 2.72 | 27 | bioavailability [19]: 5.9%; inhibition in vivo at 1 µmol/kg (Mus musculus [20]): 20% |
